≈ marks a conversion by molar mass, not a printed value.
Assays:
[1] = biological target: Voltage-gated inwardly rectifying potassium channel KCNH2 (Homo sapiens, UniProt Q12809); assay: Inhibition of human ERG
[2] = biological target: Matrix metalloproteinase-9 (Homo sapiens, UniProt P14780); assay: Inhibition of human recombinant MMP9 using Cy3-PLGLK(Cy5Q)AR-NH2 as substrate after 40 mins by spectrofluorimetry
[3] = Solubility of the compound in Britton-Robinson buffer at pH 7; assay type: physicochemical
[4] = Solubility of the compound in water; assay type: physicochemical; settings: buffer
[5] = biological target: 72 kDa type IV collagenase (Homo sapiens, UniProt P08253); assay: Inhibition of human recombinant MMP2 using Cy3-PLGLK(Cy5Q)AR-NH2 as substrate after 40 mins by spectrofluorimetry
[6] = biological target: Matrix metalloproteinase-14 (Homo sapiens, UniProt P50281); assay: Inhibition of human recombinant GST-tagged MMP14 using Cy3-PLGLK(Cy5Q)AR-NH2 as substrate after 40 mins by spectrofluorimetry
Interstitial collagenase = biological target: T1, Interstitial collagenase (Homo sapiens, UniProt P03956); assay: Inhibition of human recombinant MMP1 using Cy3-PLGLK(Cy5Q)AR-NH2 as substrate after 40 mins by spectrofluorimetry
T1 sequence (P03956 whole entry): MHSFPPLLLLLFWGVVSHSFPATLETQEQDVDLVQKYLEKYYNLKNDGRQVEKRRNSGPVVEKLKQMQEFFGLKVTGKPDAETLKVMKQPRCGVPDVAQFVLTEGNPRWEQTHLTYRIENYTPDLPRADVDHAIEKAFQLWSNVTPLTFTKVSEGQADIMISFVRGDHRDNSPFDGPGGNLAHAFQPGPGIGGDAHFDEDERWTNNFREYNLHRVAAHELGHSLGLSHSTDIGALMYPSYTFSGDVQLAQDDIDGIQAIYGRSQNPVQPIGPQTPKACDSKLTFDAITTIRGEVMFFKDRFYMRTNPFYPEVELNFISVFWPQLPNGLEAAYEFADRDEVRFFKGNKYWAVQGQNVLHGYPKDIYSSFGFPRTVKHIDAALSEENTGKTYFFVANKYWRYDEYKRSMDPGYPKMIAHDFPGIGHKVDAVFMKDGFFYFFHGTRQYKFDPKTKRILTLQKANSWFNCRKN
Procedure, shortened: (§1)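 Human recombinant pro-enzymes were activated with 1 mM APMA at 37 °C, for 2 h (MMP-1) or 18 h (MMP-3). Reactions were stopped with EDTA and read at […] nm. Activity was scaled to no-inhibitor and EDTA controls, and IC50 obtained by iterative fitting.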

[7] = Apparent permeability in human Caco2 cells; assay type: ADME, cell-based; settings: Caco-2
Rattus norvegicus = assay: Intrinsic clearance in iv dosed rat; assay type: ADME, organism-based; settings: in vivo
Liver microsome = assay: Metabolic stability in rat liver microsomes; assay type: ADME
Procedure, shortened: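 The free acid was incubated with hepatic microsomes of each species. Stability is reported as clearance in μL/min/mg microsomal protein.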

Matrilysin = biological target: T2, Matrilysin (Homo sapiens, UniProt P09237); assay: Inhibition of human recombinant MMP7 using Cy3-PLGLK(Cy5Q)AR-NH2 as substrate after 40 mins by spectrofluorimetry
T2 sequence (P09237 whole entry): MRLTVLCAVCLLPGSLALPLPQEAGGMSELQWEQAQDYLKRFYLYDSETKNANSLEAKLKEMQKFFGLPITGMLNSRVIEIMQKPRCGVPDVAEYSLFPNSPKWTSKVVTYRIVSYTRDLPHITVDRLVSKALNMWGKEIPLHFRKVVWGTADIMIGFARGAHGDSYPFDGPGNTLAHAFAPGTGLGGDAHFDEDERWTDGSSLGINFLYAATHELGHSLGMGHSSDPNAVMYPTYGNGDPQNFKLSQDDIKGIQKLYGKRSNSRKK

[8] = Inhibition of cytochrome P450 (unknown origin); assay type: ADME; settings: human
Stromelysin-1 = Stromelysin-1 (Homo sapiens, UniProt P08254); assay: Inhibition of human recombinant MMP3 using Cy3-PLGLK(Cy5Q)AR-NH2 as substrate after 40 mins by spectrofluorimetry; procedure, shortened: as §1
Collagenase 3 = Collagenase 3 (Homo sapiens, UniProt P45452); assay: Inhibition of human recombinant MMP13 using Cy3-PLGLK(Cy5Q)AR-NH2 as substrate after 40 mins by spectrofluorimetry
[9] = biological target: Disintegrin and metalloproteinase domain-containing protein 17 (Homo sapiens, UniProt P78536); assay: Inhibition of human recombinant TACE using Cy3-PLAQAV(Cy5Q-L-2,3-diaminopropionic acid)-RSSSRNH2 as substrate after 40 mins by spectrofluorimetry
Stromelysin-2 = Stromelysin-2 (Homo sapiens, UniProt P09238); assay: Inhibition of human recombinant MMP10 using Cy3-PLGLK(Cy5Q)AR-NH2 as substrate after 40 mins by spectrofluorimetry
Neutrophil collagenase = Neutrophil collagenase (Homo sapiens, UniProt P22894); assay: Inhibition of human recombinant MMP8 using Cy3-PLGLK(Cy5Q)AR-NH2 as substrate after 40 mins by spectrofluorimetry
Sequence of Neutrophil collagenase (P22894 whole entry): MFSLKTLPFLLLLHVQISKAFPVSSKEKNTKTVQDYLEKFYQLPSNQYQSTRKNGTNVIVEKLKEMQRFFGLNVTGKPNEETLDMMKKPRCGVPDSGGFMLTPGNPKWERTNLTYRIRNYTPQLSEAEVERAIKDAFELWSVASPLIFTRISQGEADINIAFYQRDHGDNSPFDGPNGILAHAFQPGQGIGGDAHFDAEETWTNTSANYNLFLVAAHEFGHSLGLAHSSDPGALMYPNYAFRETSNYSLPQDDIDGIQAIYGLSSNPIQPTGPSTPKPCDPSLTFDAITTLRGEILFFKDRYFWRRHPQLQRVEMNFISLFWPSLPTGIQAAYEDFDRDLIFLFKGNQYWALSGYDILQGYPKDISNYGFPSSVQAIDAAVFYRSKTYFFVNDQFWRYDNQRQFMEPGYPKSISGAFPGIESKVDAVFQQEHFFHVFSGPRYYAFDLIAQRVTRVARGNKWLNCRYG

Sequence of Disintegrin and metalloproteinase domain-containing protein 17 (P78536 whole entry, the tested form may be a part): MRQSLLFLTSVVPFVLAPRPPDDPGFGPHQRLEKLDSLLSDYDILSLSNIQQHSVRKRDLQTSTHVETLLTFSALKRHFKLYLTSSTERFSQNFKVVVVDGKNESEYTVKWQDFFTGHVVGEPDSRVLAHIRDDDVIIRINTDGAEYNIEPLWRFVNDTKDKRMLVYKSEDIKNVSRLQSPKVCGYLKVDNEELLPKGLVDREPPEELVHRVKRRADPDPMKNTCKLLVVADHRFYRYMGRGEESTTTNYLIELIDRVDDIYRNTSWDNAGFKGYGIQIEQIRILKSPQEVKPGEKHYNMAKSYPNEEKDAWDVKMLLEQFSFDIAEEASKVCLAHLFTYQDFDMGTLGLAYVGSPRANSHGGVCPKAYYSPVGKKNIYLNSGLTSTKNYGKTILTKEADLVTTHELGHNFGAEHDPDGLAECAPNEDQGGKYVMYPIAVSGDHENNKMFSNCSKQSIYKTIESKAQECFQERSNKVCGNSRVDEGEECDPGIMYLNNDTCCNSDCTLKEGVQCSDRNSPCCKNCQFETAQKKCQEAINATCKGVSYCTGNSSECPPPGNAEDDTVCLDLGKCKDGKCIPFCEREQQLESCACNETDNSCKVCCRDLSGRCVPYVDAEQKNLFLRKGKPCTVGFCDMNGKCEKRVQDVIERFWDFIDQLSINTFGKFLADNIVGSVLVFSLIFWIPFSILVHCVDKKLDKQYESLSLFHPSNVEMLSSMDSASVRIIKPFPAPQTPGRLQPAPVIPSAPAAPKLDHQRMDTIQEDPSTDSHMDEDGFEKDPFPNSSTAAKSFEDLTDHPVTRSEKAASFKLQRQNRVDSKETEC
Sequence of Stromelysin-2 (P09238 whole entry): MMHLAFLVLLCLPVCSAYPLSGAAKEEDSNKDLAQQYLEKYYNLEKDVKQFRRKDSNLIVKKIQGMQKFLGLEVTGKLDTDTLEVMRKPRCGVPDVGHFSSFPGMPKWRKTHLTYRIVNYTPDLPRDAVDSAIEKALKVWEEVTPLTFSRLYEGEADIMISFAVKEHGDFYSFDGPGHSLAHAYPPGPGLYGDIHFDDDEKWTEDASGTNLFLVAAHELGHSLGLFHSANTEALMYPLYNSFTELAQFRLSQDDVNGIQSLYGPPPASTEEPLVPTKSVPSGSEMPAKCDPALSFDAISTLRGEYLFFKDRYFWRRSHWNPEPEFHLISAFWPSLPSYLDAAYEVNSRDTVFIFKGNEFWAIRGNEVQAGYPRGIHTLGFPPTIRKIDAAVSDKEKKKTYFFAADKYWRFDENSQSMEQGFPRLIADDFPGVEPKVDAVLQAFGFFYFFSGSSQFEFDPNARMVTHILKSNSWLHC
Sequence of Matrix metalloproteinase-9 (P14780 whole entry): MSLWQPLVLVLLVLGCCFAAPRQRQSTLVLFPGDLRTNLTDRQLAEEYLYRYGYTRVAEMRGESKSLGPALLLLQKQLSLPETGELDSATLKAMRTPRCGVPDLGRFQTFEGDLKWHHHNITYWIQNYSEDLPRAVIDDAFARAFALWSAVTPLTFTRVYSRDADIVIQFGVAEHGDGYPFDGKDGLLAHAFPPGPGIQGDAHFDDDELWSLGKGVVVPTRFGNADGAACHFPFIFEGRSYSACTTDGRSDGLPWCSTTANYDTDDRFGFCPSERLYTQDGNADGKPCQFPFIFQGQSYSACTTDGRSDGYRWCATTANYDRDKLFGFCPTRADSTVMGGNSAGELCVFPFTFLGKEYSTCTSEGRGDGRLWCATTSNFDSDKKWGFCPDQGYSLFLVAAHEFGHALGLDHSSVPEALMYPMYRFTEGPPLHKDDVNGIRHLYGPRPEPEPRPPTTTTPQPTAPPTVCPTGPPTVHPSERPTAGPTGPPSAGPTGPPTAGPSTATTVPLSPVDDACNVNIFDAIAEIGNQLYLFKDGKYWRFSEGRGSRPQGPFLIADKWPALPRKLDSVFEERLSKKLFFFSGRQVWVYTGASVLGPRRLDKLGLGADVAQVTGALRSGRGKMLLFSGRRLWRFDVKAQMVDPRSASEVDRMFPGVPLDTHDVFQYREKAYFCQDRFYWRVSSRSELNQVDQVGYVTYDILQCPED
Sequence of Voltage-gated inwardly rectifying potassium channel KCNH2 (Q12809 whole entry): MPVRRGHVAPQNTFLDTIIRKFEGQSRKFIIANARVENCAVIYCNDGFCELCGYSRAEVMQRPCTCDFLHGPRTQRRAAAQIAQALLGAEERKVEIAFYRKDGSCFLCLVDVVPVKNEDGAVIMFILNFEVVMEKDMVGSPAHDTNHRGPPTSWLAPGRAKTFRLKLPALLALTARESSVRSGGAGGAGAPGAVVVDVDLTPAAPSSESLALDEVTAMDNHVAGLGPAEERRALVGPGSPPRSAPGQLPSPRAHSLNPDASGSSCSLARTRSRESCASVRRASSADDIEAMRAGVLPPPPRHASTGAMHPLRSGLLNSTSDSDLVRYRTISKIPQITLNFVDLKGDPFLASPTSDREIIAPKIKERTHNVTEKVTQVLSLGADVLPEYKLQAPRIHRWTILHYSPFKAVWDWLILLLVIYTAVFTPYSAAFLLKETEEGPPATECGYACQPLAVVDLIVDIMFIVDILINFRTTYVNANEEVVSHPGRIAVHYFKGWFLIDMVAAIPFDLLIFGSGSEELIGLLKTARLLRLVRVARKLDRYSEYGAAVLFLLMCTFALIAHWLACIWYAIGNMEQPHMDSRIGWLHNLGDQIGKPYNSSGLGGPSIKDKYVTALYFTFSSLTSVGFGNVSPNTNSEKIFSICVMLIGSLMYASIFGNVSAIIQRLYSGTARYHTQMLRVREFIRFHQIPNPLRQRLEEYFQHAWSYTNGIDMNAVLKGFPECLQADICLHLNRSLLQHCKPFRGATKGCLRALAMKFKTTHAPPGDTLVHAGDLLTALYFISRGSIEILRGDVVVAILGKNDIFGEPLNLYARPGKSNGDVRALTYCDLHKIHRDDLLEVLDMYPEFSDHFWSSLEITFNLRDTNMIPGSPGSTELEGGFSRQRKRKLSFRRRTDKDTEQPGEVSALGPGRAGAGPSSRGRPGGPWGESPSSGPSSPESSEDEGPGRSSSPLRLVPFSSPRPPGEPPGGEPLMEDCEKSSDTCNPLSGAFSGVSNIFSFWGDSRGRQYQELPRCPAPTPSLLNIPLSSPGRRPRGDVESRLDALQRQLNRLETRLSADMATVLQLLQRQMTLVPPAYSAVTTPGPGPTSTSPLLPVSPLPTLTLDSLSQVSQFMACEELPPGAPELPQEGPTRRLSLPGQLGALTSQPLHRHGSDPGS
Sequence of 72 kDa type IV collagenase (P08253 whole entry): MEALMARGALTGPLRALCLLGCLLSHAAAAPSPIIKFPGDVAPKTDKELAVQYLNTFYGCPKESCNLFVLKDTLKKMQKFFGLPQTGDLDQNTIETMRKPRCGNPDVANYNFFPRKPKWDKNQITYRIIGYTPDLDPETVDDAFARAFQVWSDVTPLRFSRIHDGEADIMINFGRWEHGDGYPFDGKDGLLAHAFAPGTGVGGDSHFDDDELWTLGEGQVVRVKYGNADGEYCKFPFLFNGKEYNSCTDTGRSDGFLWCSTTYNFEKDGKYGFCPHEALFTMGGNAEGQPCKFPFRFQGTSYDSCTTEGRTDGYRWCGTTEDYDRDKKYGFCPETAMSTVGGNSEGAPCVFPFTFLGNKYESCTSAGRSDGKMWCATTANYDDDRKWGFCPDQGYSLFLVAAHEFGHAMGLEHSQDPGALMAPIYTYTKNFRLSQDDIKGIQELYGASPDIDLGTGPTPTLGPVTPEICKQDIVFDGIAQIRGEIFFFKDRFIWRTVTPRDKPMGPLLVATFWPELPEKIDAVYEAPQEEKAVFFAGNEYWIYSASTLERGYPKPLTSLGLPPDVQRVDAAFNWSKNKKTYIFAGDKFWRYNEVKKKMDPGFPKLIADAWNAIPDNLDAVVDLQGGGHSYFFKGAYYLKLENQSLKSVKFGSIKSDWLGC
Sequence of Stromelysin-1 (P08254 whole entry): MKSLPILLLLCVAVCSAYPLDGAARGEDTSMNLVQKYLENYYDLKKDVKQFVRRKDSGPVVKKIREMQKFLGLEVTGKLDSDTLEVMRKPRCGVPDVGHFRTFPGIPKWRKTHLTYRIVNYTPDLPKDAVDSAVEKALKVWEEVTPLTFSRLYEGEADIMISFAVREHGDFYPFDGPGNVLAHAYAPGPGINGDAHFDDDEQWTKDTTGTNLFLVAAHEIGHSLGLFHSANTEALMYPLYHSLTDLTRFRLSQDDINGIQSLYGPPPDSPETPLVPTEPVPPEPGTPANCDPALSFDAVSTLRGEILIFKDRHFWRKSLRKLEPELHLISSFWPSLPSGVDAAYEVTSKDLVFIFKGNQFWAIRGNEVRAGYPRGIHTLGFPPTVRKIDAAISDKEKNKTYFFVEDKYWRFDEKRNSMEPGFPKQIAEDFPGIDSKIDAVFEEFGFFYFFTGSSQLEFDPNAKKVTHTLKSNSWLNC

IC50 [2]: > 10 µM
solubility [3]: 0.7 µg/mL (≈ 1.42 µM)
solubility [4]: Insoluble
IC50 [5]: 5.3 µM
IC50 [6]: > 10 µM
IC50 (Interstitial collagenase): > 10 µM
Papp [7]: 4.77 ×10⁻⁶ cm/s
CL (Rattus norvegicus): 28.3 mL/min/kg
Microsomal clearance (Liver microsome): 70 µL/min/mg
IC50 (Matrilysin): > 10 µM
inhibition (INH) [8]: Not Active
IC50 (Stromelysin-1): 4 µM
IC50 (Collagenase 3): 3.9 pM
IC50 [9]: > 10 µM
IC50 (Stromelysin-2): 0.16 µM
IC50 (Neutrophil collagenase): 0.72 µM
SMILES: COc1cccc(CNC(=O)c2nc3ccc(F)c(OCCc4ccc(C(=O)O)cc4)c3c(=O)[nH]2)c1
inhibition (INH) [1]: Not Active

— ChEMBL document CHEMBL3352689 (J Med Chem, 2014)
